High-throughput results from PubChem.
MMP13 inh: human MMP13 inhibitors, primary screen, biochemical, FRET peptide cleavage | inhibition, % at 4 µM | 65,000 compounds, 0.07% hits | AID 570, 2006 | MMP-13 fTHP FRET cleavage, Mca fluorescence | Collagenase 3 (Homo sapiens), P45452;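 active means inhibition above the mean of compound-free control plate wells plus 3 SD, cut at about 14% in these data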;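 further: 0% = DMSO wells and 100% = wells with reference MMP-13 inhibitor after basal subtraction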
RORa activator: activators of orphan receptor RORA, primary screen, cell-based, luminescence; Nuclear receptor ROR-alpha (Homo sapiens), P35398; CHO-K1 Gal4-RORA LBD luciferase reporter; percent increase over mock-subtracted basal signal; activation, % at 10 µM; 65,000 compounds, 1.5% hits; AID 560, 2006;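 active means activation above the mean of all tested compounds plus 3 SD, cut at about 49% in these data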;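 further: 0% = DMSO-treated RORA cells and 100% = added signal equal to DMSO minus mock-transfected cells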
SF-1 act: activators of human SF-1, primary screen, cell-based, CHO-K1, Gal4-SF-1 LBD, luciferase luminescence; Steroidogenic factor 1 (Homo sapiens), Q13285; CHO-K1 Gal4-SF-1 LBD luciferase reporter; % increase over DMSO SF-1-specific signal; activation, % at 10 µM; 65,000 compounds, 1.9% hits;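 active means activation above the mean activation of all tested compounds plus 3 SD, cut at about 50% in these data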
Target sequence (Q13285 whole entry, looked up, the tested form may be a part): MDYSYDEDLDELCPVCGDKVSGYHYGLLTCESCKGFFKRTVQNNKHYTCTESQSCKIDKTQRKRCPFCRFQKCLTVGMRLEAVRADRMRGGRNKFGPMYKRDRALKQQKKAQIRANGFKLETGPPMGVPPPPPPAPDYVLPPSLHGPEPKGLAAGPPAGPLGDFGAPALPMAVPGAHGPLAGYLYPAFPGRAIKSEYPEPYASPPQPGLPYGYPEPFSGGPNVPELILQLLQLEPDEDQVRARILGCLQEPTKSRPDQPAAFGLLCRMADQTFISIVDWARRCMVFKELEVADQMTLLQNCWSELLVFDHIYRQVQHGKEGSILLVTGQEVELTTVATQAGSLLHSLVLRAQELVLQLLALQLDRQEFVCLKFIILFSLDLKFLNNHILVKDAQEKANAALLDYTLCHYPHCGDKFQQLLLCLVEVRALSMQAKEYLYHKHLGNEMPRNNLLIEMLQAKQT
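System: CHO-K1 cells with Gal4–hSF-1 LBD chimera plus Gal4-driven luciferase; quantity: 4,000 CHO-K1 cells per well; compound: one dose, 10 µM compound, 1% DMSO; times: 20 h compound treatment, 37 °C; measured by: SteadyLite luciferase luminescence; read-out: percent activation versus DMSO; benchmarks: DMSO and mock-transfected background; replicates: one test per compound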
Ec RNAP inh: E. coli RNAP inhibitors, biochemical | DNA-directed RNA polymerase subunit beta (Escherichia coli (strain K12)), P0A8V2 | E. coli RNA polymerase, fluorescence transcription assay | inhibition, %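 (tested at 10 µM)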 | 62,000 compounds, 0.2% hits | AID 559, 2006; in the data active means inhibition above about 20%;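 further: 0% = enzyme without compound and 100% = no enzyme blank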
AP ELISA ortho: alternative complement pathway inhibitors, primary screen, biochemical, ELISA, human serum, orthogonally pooled compounds. LPS-coated ELISA, C3 deposition; tested in compound mixtures. inhibition, % at 5 µM. 62,000 compounds, 0.08% hits. AID 1235, 2008;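 active means inhibition above 30% in each of the two pooled mixtures holding the compound, so the lower value exceeds 30%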;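 further: 0% = serum in Mg-EGTA without compound and 100% = EDTA serum blank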
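Test system: human serum alternative complement pathway, C3 deposition on LPS-coated wells; also added: Plate-bound LPS; doses: 5 µM per compound in ten-compound mixtures; schedule: 1 h at 37 °C; detection: Anti-C3 ELISA, OD 450 nm; evaluation: percent inhibition of C3 deposition onto LPS; repeats: two pool placements per compound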
HePTP inhibitor: inhibitors of human HePTP phosphatase, primary screen, biochemical, absorbance, leukemia target | recombinant HePTP phosphatase activity, OD absorbance | inhibition, % at 20 µM | Tyrosine-protein phosphatase non-receptor type 7 (Homo sapiens), P35236 | 110,000 compounds, 0.64% hits; in the data active means inhibition above about 50%;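 further: plate controls were vehicle for no effect and reference inhibitor for full effect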
Active calls of the source: *; / = no result shown; ! = not confirmed by another sample. Sampled rows, rich in hits. Any-hit rate of the full collection: about 2.4%.

SMILES	MMP13 inh	RORa activator	SF-1 act	Ec RNAP inh	AP ELISA ortho	HePTP inhibitor
CCN1C(=O)C(=Cc2ccc([N+](=O)[O-])o2)C(=O)N(CC)C1=S	/	/	/	/	/	30
Cn1c(-c2ccc(Br)o2)nc2ccccc21	2	73*	76*	7	9	9
O=c1[nH]c(=O)n(Cc2ccccc2)cc1Cl	/	/	/	/	/	4
COc1cc(C(=O)Nc2ccc3c(c2)OCCO3)ccc1OC(C)C	-1	45	54*	5	16	7
COCCN(CCOC)c1ncnc2c1cnn2-c1ccccc1	-8	26	19	3	15	6
O=C(c1cc(-c2ccc3c(c2)OCO3)on1)N1CCN(c2ccccc2)CC1	-6	70*	36	9	8	5
Cc1cc(C)n2nc(SCC3COc4ccccc4O3)nc2n1 (configuration not stated)	-3	29	55*	/	4	1
CCOC(=O)c1[nH]c(C)c(C(=O)Nc2cc(Cl)ccc2C)c1C	2	-4	-9	2	5	6
Cc1ccc(Nc2ncnc3nc[nH]c23)cc1Cl	-18	67*	43	3	17	6
CN(C)c1ccc(NC(=O)COc2ccccc2)cc1	/	/	/	/	/	8
CC(C)(C)c1ccccc1NC(=O)c1cccnc1	-1	0	2	5	7	11
O=C(Cn1nc2ccccc2n1)N/N=C/c1ccc(Cl)cc1Cl	/	/	/	/	/	4
O=C1C=CC(=O)C(/C(=C/NCc2ccccc2)[N+](=O)[O-])=C1	/	/	/	/	/	104*
O=C(Nc1ccccc1C(=O)NCCCn1ccnc1)c1ccccc1	6	-16	2	21*	-8	15
O=S(=O)(Nc1nc2ccccc2nc1Nc1cccc(O)c1)c1ccc(Cl)cc1	/	/	/	/	/	3
O=C1/C(=C\c2cccs2)CC2CC1C/C(=C/c1cccs1)C2=O	/	/	/	/	/	6
CC(C)(C)c1ccc(-c2nc(C#N)c(NCc3ccncc3)o2)cc1	-27	60*	83*	9	10	7
Cc1nc(C)c(/C(O)=C/c2nc3ccc([N+](=O)[O-])cc3oc2=O)s1	/	/	/	/	/	1
Cc1ccc(N/C=C2/CNC(=O)NC2=O)cc1	/	/	/	/	/	-2
Cc1csc2ncc(C(=O)Nc3ccon3)c(=O)n12	-179	15	-6	24*	15	3
Cc1ccc(C(=O)Nc2ccc3c(c2)CCC3)o1	0	16	59*	4	20	7
O=C(c1cccc(COc2ccc(Cl)cc2Cl)c1)N1CCN(c2ccccn2)CC1	-2	29	76*	9	-1	-2
O=C(Cc1ccccc1)c1ccc(O)cc1O	/	/	/	/	/	5
CN1C=CC(=C2C(=O)c3ccccc3C2=O)C=C1	-8	52*	16	4	-3	10
CN(C)c1oc(-c2ccc(OCc3ccccc3)cc2)nc1C#N	-149	7	61*	4	4	7
SMILES	MMP13 inh	RORa activator	SF-1 act	Ec RNAP inh	AP ELISA ortho	HePTP inhibitor
CCOC(=O)c1cnc2cc(-c3ccccc3Cl)[nH]n2c1=O	/	/	/	/	/	7
COc1cc(-c2nc(N)c3c(=O)oc4ccccc4c3n2)cc(OC)c1OC	/	/	/	/	/	2
O=C1NN(c2ccc(I)cc2)C(=O)/C1=C\c1ccc(F)cc1	/	/	/	/	/	104*
O=C(CN(Cc1ccccc1)Cc1ccccc1)NCCNc1ccc([N+](=O)[O-])cc1Cl	/	/	/	/	/	12
CCOC(=O)c1c(NC(=O)c2ccco2)sc2c1CCC(CC)C2 (configuration not stated)	/	/	/	/	/	10
O=C(CCS(=O)(=O)Cc1ccccc1)Nc1nc2c(s1)CCCC2	2	-11	-3	-2	20	7
Cc1ccc2c(c1)C1C=CCC1C(C(=O)O)N2 (configuration not stated)	11	0	3	0	13	102*
CCOc1cc(/C=C2\SC(N)=NC2=O)cc(Cl)c1O	/	/	/	/	/	-13
O=C(Nc1ccc(-c2cn3ccsc3n2)cc1)C1COc2ccccc2O1 (configuration not stated)	4	17	57*	8	7	10
Cc1csc2ncc(C(=O)Nc3ccc4c(c3)OCCO4)c(=O)n12	1	97*	34	6	14	-7
COc1nc(N)nc(N2CCOCC2)n1	15*	11	-2	3	5	11
CCOC(=O)c1c(C)nc2sccn12	4	-17	4	8	-3	1
CS(=O)(=O)N(CC(=O)NCc1ccccc1)c1ccc(Oc2ccccc2)cc1	/	/	/	/	/	7
S=C(S)N(CCN(Cc1cccs1)C(=S)S)Cc1cccs1	/	/	/	/	/	67*
CCC(=O)Nc1cc(NC(=O)CSc2ncc(-c3ccc(F)cc3)n2Cc2ccco2)ccc1C	3	55*	69*	-2	0	0
CCN(CC)c1ccc(N2C(=O)/C(=C/c3ccc(C(=O)OC)cc3)SC2=S)cc1	/	/	/	/	/	7
CCOc1cc(/C=C2\C(=O)NN(c3ccc(Cl)c(Cl)c3)C2=O)ccc1OC(C)=O	/	/	/	/	/	5
CC(=O)N1CCN(c2ccc(NC(=O)c3ccc4c(c3)OCCO4)cc2)CC1	6	6	23	5	9	-3
CCOc1ccc(/C=C(/C#N)C(=O)Nc2cccc(Br)c2)cc1	/	/	/	/	/	-12
COCCN(CCOC)c1ncnc2c1cnn2-c1ccc(Cl)cc1	3	55*	33	3	10	7
O=C(CC1Nc2ccccc2NC1=O)c1ccccc1 (configuration not stated)	8	56*	31	2	1	9
CCOC(=O)CNC(=O)c1ccc2c(c1)OCCO2	4	33	53*	11	3	-1
COc1cc(/C=C2/SC(=S)N(C)C2=O)cc(Cl)c1OCCOc1ccc(C(C)(C)C)cc1	/	/	/	/	/	-1
Cc1cc(NS(=O)(=O)c2ccc(NC(=O)c3cnc4scc(C)n4c3=O)cc2)nc(C)n1	2	8	4	6	6	3
O=C(Nc1nc2ccccc2[nH]1)c1ccc(Cl)c(Cl)c1	/	/	/	/	/	9
Cc1ccc(S(=O)(=O)N2CCN(S(C)(=O)=O)C2C(C)C)cc1 (configuration not stated)	/	/	/	/	/	96*
Cc1cc(NS(=O)(=O)c2ccccc2)c(C)c(Cl)c1O	2	-16	-16	21*	13	-6
O=C(CCC(=O)c1ccc[nH]1)c1ccc(Cl)cc1	-7	26	52*	2	12	10
O=C(c1ccc(N2CCN(C(=O)c3ccccc3F)CC2)cc1)c1cccc(F)c1	/	/	/	/	/	3
COc1ccc(-c2nnc(SCc3nnc(-c4ccccc4)o3)n2C)cc1OC	-2	53*	12	1	-4	7
